ChEMBL document CHEMBL1122607, “Heterocyclic analogues of chlorcyclizine with potent hypolipidemic activity” (J Med Chem, 1984)
“And” between values parts separate entries of the source, which are not always exact repeats. Identical values can stand only once.

What was measured:
[1] = system: Rattus norvegicus; experiment: Hypolipidemic activity was measured as reduction in rat serum cholesterol after oral administration in male Wistar rats at 100 mg / (kg day); format: functional
Procedure, shortened: (§1)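 Cholesterol-fed rats given the test compound orally by gavage on the last 3 days, with controls receiving vehicle (0.5% tragacanth mucilage). After overnight starvation, rats were killed under CO2 3 h after the last dose and bled by cardiac puncture. Serum cholesterol and triglyceride were measured by autoanalyzer and expressed as percentage reduction from control levels, with Student's t test.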

[2] = system: Rattus norvegicus; experiment: Hypolipidemic activity was measured as reduction in rat serum triglyceride after oral administration in male Wistar rats at 100 mg / (kg day); format: functional; procedure, shortened: as §1
[3] = system: Rattus norvegicus; experiment: Hypolipidemic activity was measured as reduction in rat serum triglyceride after oral administration in male Wistar rats at 30 mg / (kg day); format: functional; procedure, shortened: as §1
[4] = system: Rattus norvegicus; experiment: Hypolipidemic activity was measured as reduction in rat serum triglyceride after oral administration in male Wistar rats at 10 mg / (kg day); format: functional; procedure, shortened: as §1
[5] = system: Rattus norvegicus; experiment: Hypolipidemic activity was measured as reduction in rat serum cholesterol after oral administration in male Wistar rats at 10 mg / (kg day); format: functional; procedure, shortened: as §1
[6] = system: Rattus norvegicus; experiment: Hypolipidemic activity was measured as reduction in rat serum cholesterol after oral administration in male Wistar rats at 100 mg/(kg day); format: functional; procedure, shortened: as §1
[7] = system: Rattus norvegicus; experiment: Hypolipidemic activity was measured as reduction in rat serum cholesterol after oral administration in male Wistar rats at 30 mg / (kg day); format: functional; procedure, shortened: as §1
[8] = system: Rattus norvegicus; experiment: Hypolipidemic activity was measured as reduction in rat serum triglyceride after oral administration in male Wistar rats at 200 mg / (kg day); format: functional; procedure, shortened: as §1
[9] = system: Rattus norvegicus; experiment: Hypolipidemic activity was measured as reduction in rat serum cholesterol after oral administration in male Wistar rats at 200 mg / (kg day); format: functional; procedure, shortened: as §1
[10] = The therapeutic safety margin (TSM) is the ratio of the minimum lethal dose (mg/kg)to the MED; format: ADME, organism-based; settings: in vivo
Procedure, shortened: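 Young male Wistar rats, eight per group, on cholesterol/cholic acid-supplemented or normal diet; graded oral gavage doses daily for 14 days; vehicle controls (0.5% tragacanth mucilage). Mortalities recorded to give the minimum lethal daily dose. After overnight fasting, serum cholesterol assayed by autoanalyzer. MED is the dose giving a significant (t test) 30% cholesterol fall, from the log dose/response curve. TSM = minimum lethal dose/MED.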

[11] = system: Rattus norvegicus; experiment: Minimum effective dose (MED) is the dose (mg/kg)that cause significant reduction in serum cholesterol of 30% compared to concurrent controls.; format: functional; parameters: unit: mg/kg
Procedure, shortened: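 MED was calculated from the log dose/response curve as the dose giving a statistically significant 30% fall in serum cholesterol versus concurrent controls. Measured in the 3-day oral cholesterol-fed rat screen, or in a 2-week test: groups of eight young male Wistar rats on cholesterol/cholic acid-supplemented or normal diet, dosed orally by gavage daily for 14 days, vehicle 0.5% tragacanth mucilage.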

Structure (SMILES)	Reduction [1] [%]	Reduction [2] [%]	Reduction [3] [%]	Reduction [6]	Reduction [7] [%]	further results
Cc1cc(C(OCCN2CCCC2)c2ccc(C(C)C)cc2)sn1 (centres undefined)	30	2				
Cc1ccccc1C(c1nccn1C)N1CCN(C)CC1 (centres undefined)	5	29				
CCOC(=O)N1CCN(C(c2ccc(C(C)C)cc2)c2cc(C)ns2)CC1 (centres undefined)	10	6				
Cc1ccc(C(c2sncc2C)N2CCN(C)CC2)cc1C (centres undefined)		73	9	74%	15	Reduction [4]: 21%; Reduction [5]: 20%
COc1ccc(C(c2cc(C)ns2)N2CCN(C)CC2)cc1OC (centres undefined)						Reduction [8]: 4%; Reduction [9]: 7%
Cc1cnsc1C(c1ccccc1Cl)N1CCN(C)CC1 (centres undefined)		90	10	80%	44	Reduction [4]: 1%; therapeutic safety margin (minimum lethal dose / MED) [10]: < 20; MED [11]: 20; Reduction [5]: 16%
Cc1cc(C(SCCN(C)C)c2ccc(C(C)C)cc2)sn1 (centres undefined)		55		36%		
CCCCOc1ccccc1C(c1cc(C)ns1)N1CCN(C)CC1 (centres undefined)		67	57	74%	32	
Cc1cc(C(c2ccc(C(C)(C)C)cc2)N2CCN(C)CC2)sn1 (centres undefined)	25	20				
Cc1cc(C(c2ccc(C(C)C)cc2)C2CCN(C)CC2)sn1 (centres undefined)		42	32	45%	12	
Cc1cc(C(c2cccc(Cl)c2)N2CCN(C)CC2)sn1 (centres undefined)		41		33%		
Cc1noc(C)c1C(c1ccc(C(C)C)cc1)N1CC[N+](C)(C)CC1 (centres undefined)	1	28				
Cc1cc(C(c2cccc(C(F)(F)F)c2)N2CCN(C)CC2)sn1 (centres undefined)	8	30				
CCc1ccccc1C(c1cc(C)ns1)N1CCN(C)CC1 (centres undefined)		88		81%	71	
Cc1cc(C(c2ccccc2F)N2CCN(C)CC2)sn1 (centres undefined)						Reduction [8]: 57%; Reduction [9]: 25%
Cc1cc(C(OCCN(C)C)c2ccc(C(C)C)cc2)sn1 (centres undefined)		41	36	45%	3	
Cc1cc(C(c2ccc(C3CCCCC3)cc2)N2CCN(C)CC2)sn1 (centres undefined)		73		64%	7	
Cc1noc(C)c1C(c1ccccc1Cl)N1CCN(C)CC1 (centres undefined)		41	6	52%	7	
COc1ccc(C(c2cc(C)ns2)N2CCN(C)CC2)cc1 (centres undefined)						Reduction [8]: 23%; Reduction [9]: 0%
Cc1ccccc1C(c1sncc1C)N1CCN(C)CC1 (centres undefined)		64		72%		

Structure (SMILES)	Reduction [1] [%]	Reduction [2] [%]	Reduction [3] [%]	Reduction [6]	Reduction [7] [%]	further results
Cc1cc(C(c2ccc(C(C)C)cc2)N2CCOCC2)sn1 (centres undefined)	7	10				
CCOc1ccccc1C(c1cc(C)ns1)N1CCN(C)CC1 (centres undefined)	25	35				
CCc1ccc(C(c2ccns2)N2CCN(C)CC2)cc1 (centres undefined)	32			74% and 58%		therapeutic safety margin (minimum lethal dose / MED) [10]: < 20; MED [11]: 10
Cc1cc(C(c2ccccc2)N2CCN(Cc3ccccc3)CC2)sn1 (centres undefined)						Reduction [8]: 56%; Reduction [9]: 26%
Cc1nc(C)c(C(c2ccccc2Cl)N2CCN(C)CC2)s1 (centres undefined)		79		78%		
Cc1cc(C(c2ccccc2C(C)C)N2CCN(C)CC2)sn1 (centres undefined)			9		36	
Cc1cc(C(c2ccc(C(C)C)cc2)N2CCCCC2)sn1 (centres undefined)	16	1				
Cc1cc(C(Nc2cccnc2)c2ccc(C(C)C)cc2)sn1 (centres undefined)	16	5				
Cc1ccc(C(c2cc(C)ns2)N2CCN(C)CC2)cc1 (centres undefined)	9					
Cc1cc(C(c2ccc(C)c(C)c2)N2CCN(C)CC2)sn1 (centres undefined)	11	1				
Cc1noc(C)c1C(OC1CCNCC1)c1ccc(C(C)C)cc1 (centres undefined)		23	8	45%	4	
Cc1cc(C(c2ccc(Oc3ccccc3)cc2)N2CCN(C)CC2)sn1 (centres undefined)		59	25	42%	17	
Cc1cc(C(c2ccc(C(C)C)cc2)N2CC(C)NC(C)C2)sn1 (centres undefined)	16	32				
Cc1cc(C(c2ccc(C(C)C)cc2)N2CCN(CCO)CC2)sn1 (centres undefined)		73	14	73%	67	Reduction [4]: 0%; therapeutic safety margin (minimum lethal dose / MED) [10]: 20; MED [11]: 15; Reduction [5]: 23%
CN1CCN(C(c2ccccc2)c2ccccn2)CC1 (centres undefined)		74	16	81%	22	
CCc1ccc(C(c2sncc2C)N2CCN(CCO)CC2)cc1 (centres undefined)			51		45	Reduction [4]: 3%; Reduction [5]: 15%
Cc1cc(C(c2ccccc2OC(C)C)N2CCN(C)CC2)sn1 (centres undefined)		86		83%		
Cc1cc(C(N)c2ccc(C(C)C)cc2)sn1 (centres undefined)						Reduction [8]: 9%; Reduction [9]: 34%
COc1cccc(C(c2cc(C)ns2)N2CCN(C)CC2)c1 (centres undefined)						Reduction [8]: 2%; Reduction [9]: 3%
Cc1cc(C(O)(c2ccc(C(C)C)cc2)C2CCN(C)CC2)sn1 (centres undefined)		85	57	67%	57	Reduction [4]: 25%; Reduction [5]: 28%

Structure (SMILES)	Reduction [1] [%]	Reduction [2] [%]	Reduction [3] [%]	Reduction [6]	Reduction [7] [%]	further results
Cc1ccccc1C(c1c(C)noc1C)N1CCNCC1 (centres undefined)		80	21	76%	26	Reduction [4]: 46%; Reduction [5]: 2%
Cc1cc(C(c2ccc(OC(C)C)cc2)N2CCN(C)CC2)sn1 (centres undefined)		31		33%		
CC(C)c1ccc(C(c2ccns2)N2CCN(CCO)CC2)cc1 (centres undefined)		89	49	74%	80	therapeutic safety margin (minimum lethal dose / MED) [10]: 40; MED [11]: 5
Cc1cc(C(c2ccc(F)cc2)N2CCN(C)CC2)sn1 (centres undefined)	11	15				
Cc1cnsc1C(c1ccc(CC(C)C)cc1)N1CCN(CCO)CC1 (centres undefined)		97	81	85%	86	Reduction [4]: 48%; MED [11]: 6; Reduction [5]: 48%
Cc1cc(C(c2ccc(C(C)C)cc2)N2CCN(S(C)(=O)=O)CC2)sn1 (centres undefined)	19	3				
Cc1noc(C)c1C(OC1CCCN(C)C1)c1ccc(C(C)C)cc1 (centres undefined)		52	16	79%	38	Reduction [4]: 12%; Reduction [5]: 32%
Cc1cc(C(c2ccc(C(C)C)cc2)N2CCN(C(=O)c3ccccc3)CC2)sn1 (centres undefined)	26	16				
CN1CCN(C(c2ccccc2Cl)c2nccn2C)CC1 (centres undefined)						Reduction [8]: 64%; Reduction [9]: 53%
CCCCCc1ccc(C(c2ccns2)N2CCN(C)CC2)cc1 (centres undefined)			23		26	Reduction [8]: 85%; Reduction [9]: 87%
Cc1cc(C(c2cccc([N+](=O)[O-])c2)N2CCN(C)CC2)sn1 (centres undefined)	2	17				
Cc1cc(C(c2ccc(OCc3ccccc3)cc2)N2CCN(C)CC2)sn1 (centres undefined)	11	34				
Cc1noc(C)c1C(c1ccccc1Cl)N1CCNCC1 (centres undefined)		97	62	87%	14	
Cc1cccc(C(c2cc(C)ns2)N2CCN(C)CC2)c1 (centres undefined)	26	22				
Cc1cc(C(c2ccc(C(C)C)cc2)N2CCNCC2)sn1 (stereo in doubt; 66)		73	23	68%	59	Reduction [4]: 4%; Reduction [5]: 38%
CN1CCN(C(c2ccccc2)c2ccc(Cl)cc2)CC1 (centres undefined) [CHLORCYCLIZINE]						therapeutic safety margin (minimum lethal dose / MED) [10]: 10; MED [11]: 15
CCOC(=O)C(C)(C)Oc1ccc(Cl)cc1 [CLOFIBRATE]						MED [11]: 200
CC(C)OC(=O)C(C)(C)Oc1ccc(C(=O)c2ccc(Cl)cc2)cc1 [FENOFIBRATE]						MED [11]: 200
O=C(O)c1cccnc1 [NIACIN]						MED [11]: 400
